This note sets out measurements from PubChem BioAssay.

SMILES strings stand for the structures. The source made the active and inactive calls.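 How the source made its calls, unless noted: active means inhibition at or above 50% at 10 µM; inactive means inhibition below 50%.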

Assay [1] is described as follows: inhibitors of TNFa-induced NFkB p65 translocation, primary screen, imaging, HUVEC, MLSMR starter and 10KST1 sets (AID 438;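 active means inhibition above 20% together with a positive visual image hit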;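 further: compound added about 3h40 before a 20 min TNFalpha stimulation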;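 on inhibition: signal is the nuclear over cytoplasmic p65 intensity ratio per well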). To be noted: HUVEC TNFa-induced p65 nuclear translocation; cell count: measured here: nuclei count (cytotoxicity indicator), at 2.08 µM; inhibition: at 2 µM, stronger effect = higher value, 0% TNFa-plus-vehicle, 100% no-TNFa wells.
Assay [2] can be described thus: inhibitors of mutant huntingtin aggregation, primary screen, imaging, exon1htt(103Q)mCFP cells, high-content imaging (AID 483;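 active means visual image review flags a hit and inhibition of aggregation exceeds 20%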;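 further: compound exposure lasted 3 days before fixation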;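 on nuclei count: percent of the per-plate median nuclei count of sample wells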). Conditions: exon1htt(103Q)mCFP cell line, aggregate imaging, at 2 µM; inhibition of aggregation: stronger effect = higher value; nuclei count: measured here: cell count, toxicity.
Assay [3] is described as follows: inhibitors of E-selectin induction by TNFa, primary screen, imaging, HUVEC, immunofluorescence, MLSMR starter and 10KST1 sets (AID 487;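 active means visually confirmed hit in the image check and inhibition above 20%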;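 on inhibition: signal is fraction of cell area covered by stained E-selectin grains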;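 on nuclei count: 100% = median nuclei count of all wells on the same plate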). To be noted: HUVEC TNFalpha-induced E-selectin immunofluorescence imaging, at 2 µM; inhibition: stronger effect = higher value; nuclei count: measured here: cell number, toxicity.
The target in assay [4] is Voltage-gated potassium channel subunit beta-2 (Rattus norvegicus) (UniProt P62483). Nature of the assay: KvBeta enzyme negative modulators, primary screen, biochemical, NADPH fluorescence (AID 622;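 active means fluorescence slope higher than the sample average by over 3 SD, cut at about -0.22 in these data, passing the limit was not always enough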;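 further: slope of raw intensity against log time taken from 70 to 1610 s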). To be noted: recombinant KvBeta, 4-cyanobenzaldehyde reduction, at 10 µM, stronger effect = higher value.
Assay [5] has the same target. Nature of the assay: KvBeta positive modulators, primary screen, biochemical, NADPH fluorescence (AID 623;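 active means NADPH fluorescence slope more negative than the mean of all samples by about 3 SD, 99.7% confidence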;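 further: fluorescence intensity change per second fitted from 20 to 320 s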). To be noted: Recombinant KvBeta, NADPH fluorescence decrease slope, 10 min; at 10 µM; stronger effect = lower value.
Assay [6] deals with Muscarinic acetylcholine receptor M4 (Homo sapiens) (UniProt P08173). Nature of the assay: compounds altering M4/GIRK thallium flux, either direction, primary screen, M4 allosteric agonist project, cell-based, HEK293 M4/GIRK, BTC-AM (AID 625;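 active means fluorescence slope after compound addition differing from the mean of all tested samples at 99.7% confidence, mostly higher but some lower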;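 further: thallium influx through GIRK channels coupled to M4 in HEK293 cells with BTC-AM dye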). To be noted: at 10 µM, actives lie on both sides. Put shortly: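 Assay system: HEK293 cells with M4 receptor and GIRK channels / Controls: carbachol and DMSO controls / Schedule: 1 h dye loading, 2 min kinetic read / Technique: kinetic fluorescence with BTC-AM dye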

The nature of assay [7]: inhibitors of Sendai virus-induced IRF3 signaling, primary screen, TLR/RLR signaling modifier project, cell-based, Sendai virus stimulus, luciferase, 10K MLSCN set (AID 602276).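 Further: firefly luciferase from ISG56 promoter only with Renilla not read in this screen; 0% = Sendai virus plus DMSO and 100% = medium plus DMSO without virus.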 To be noted: HEK293 RL24 IRF3 luciferase reporter, at 10 µM, stronger effect = higher value. (In general: A reporter such as luciferase makes a cellular process visible.)
A short description of assay [8]: inhibitors of poly I:C-induced TLR3 signaling, primary screen, cell-based, poly I:C stimulus, luciferase, 10K MLSCN set (AID 602277;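 active means inhibition of the reporter signal at or above 50%; inactive means inhibition below 50%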). To be noted: HEK293-TLR3 RL24 IRF3 luciferase reporter, at 10 µM, stronger effect = higher value.

Muscarinic acetylcholine receptor M4 (Homo sapiens), sequence (P08173 whole entry, looked up): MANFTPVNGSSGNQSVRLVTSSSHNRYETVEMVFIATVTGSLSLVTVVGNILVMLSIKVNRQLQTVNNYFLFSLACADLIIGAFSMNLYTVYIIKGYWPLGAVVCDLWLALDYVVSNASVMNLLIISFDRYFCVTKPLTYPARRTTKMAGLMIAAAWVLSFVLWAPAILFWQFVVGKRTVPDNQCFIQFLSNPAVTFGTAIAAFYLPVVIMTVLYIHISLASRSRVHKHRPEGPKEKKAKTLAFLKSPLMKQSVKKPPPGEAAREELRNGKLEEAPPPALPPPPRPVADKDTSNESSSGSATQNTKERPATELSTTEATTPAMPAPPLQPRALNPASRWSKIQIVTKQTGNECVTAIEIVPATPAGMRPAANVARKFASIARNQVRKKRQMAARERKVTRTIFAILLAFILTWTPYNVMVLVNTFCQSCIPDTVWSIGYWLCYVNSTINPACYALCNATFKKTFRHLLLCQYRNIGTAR
Voltage-gated potassium channel subunit beta-2 (Rattus norvegicus), sequence (P62483 whole entry, looked up): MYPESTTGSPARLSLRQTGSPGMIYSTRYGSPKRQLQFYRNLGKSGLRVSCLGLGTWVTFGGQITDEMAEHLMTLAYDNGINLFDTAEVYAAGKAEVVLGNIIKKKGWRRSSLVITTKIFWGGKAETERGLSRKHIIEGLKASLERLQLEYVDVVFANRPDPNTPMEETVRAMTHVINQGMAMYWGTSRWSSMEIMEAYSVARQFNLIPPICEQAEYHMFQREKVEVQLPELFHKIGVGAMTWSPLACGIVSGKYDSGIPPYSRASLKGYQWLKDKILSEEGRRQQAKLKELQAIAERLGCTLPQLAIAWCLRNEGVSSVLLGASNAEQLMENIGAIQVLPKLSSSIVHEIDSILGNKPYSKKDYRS

For `CN(C)c1ccc(NC(=O)CSCc2nc3c(nnn3Cc3ccc(F)cc3)c(=O)[nH]2)cc1`, the cell count in assay [1] worked out at 579. Also, the inhibition in assay [1] was 7.1% (inactive); in assay [3], -72.4% (inactive); in assay [7] it was 10.7% (inactive); in assay [8], 15.6% (inactive). The inhibition of aggregation in assay [2] was -8.4% (inactive). For the same molecule, the nuclei count in assay [2] was 105%; in assay [3], 114%. The values for the fluorescence slope in assay [4] and in assay [6] were -0.204 (inactive) and 0.00529 (inactive), respectively. For the same molecule, in assay [5], the NADPH fluorescence slope is -6.4e-06 (inactive).
`Cc1cc(C)c2c(N)c(C(=O)N3CCN(c4ncccn4)CC3)sc2n1`: the cell count in assay [1] came to 663. The inhibition was -9.1% (inactive) in assay [1], -10.2% (inactive) in assay [3], -3.01% (inactive) in assay [7] and -25.1% (inactive) in assay [8]. Also, the inhibition of aggregation in assay [2] was 5.1% (inactive). In addition, the nuclei count is 69.4% in assay [2] and 101% in assay [3]. In addition, the fluorescence slope in assay [4] is -0.559 (inactive); in assay [6], 0.00421 (inactive). Further, the NADPH fluorescence slope in assay [5] was -1.8e-05 (inactive).
`COc1ccc2nc(C)cc(N3CCOCC3)c2c1`: in assay [1], the cell count came out at 401. The inhibition in assay [1] is -8.1% (inactive); in assay [3] it was -34.7% (inactive); in assay [7], 16.2% (inactive); in assay [8], 18.7% (inactive). Moreover, the inhibition of aggregation in assay [2] is -8% (inactive). In addition, the nuclei count in assay [2] turned out to be 104%; in assay [3] it was 84.3%. In addition, the values for the fluorescence slope in assay [4] and in assay [6] were -0.484 (inactive) and 0.0041 (inactive), respectively. Further, the NADPH fluorescence slope in assay [5] was -0.000239 (inactive).
In the case of `COc1ccc(/C(O)=C2/C(=O)C(=O)N(Cc3cccnc3)C2c2ccncc2)cc1F` (stereo not drawn), the cell count in assay [1] came out at 574. Also, the inhibition was -7.6% (inactive) in assay [1], -3.5% (inactive) in assay [3], 8.93% (inactive) in assay [7] and 16.5% (inactive) in assay [8]. Besides, in assay [2], the inhibition of aggregation is -2.8% (inactive). The nuclei count in assay [2] turned out to be 106%; in assay [3], 117%. The values for the fluorescence slope in assay [4] and in assay [6] were -0.574 (inactive) and 0.00672 (inactive), respectively. Besides, the NADPH fluorescence slope in assay [5] is -8.3e-05 (inactive).
As for `CN(C(=O)c1ccno1)c1nnc(-c2cnccn2)s1`, the cell count in assay [1] turned out to be 596. Besides, the inhibition in assay [1] is -10.8% (inactive); in assay [3], -39.5% (inactive); in assay [7], 5.76% (inactive); in assay [8] it was 10.1% (inactive). In assay [2], the inhibition of aggregation is 10.8% (inactive). In addition, the nuclei count amounted to 97.4% in assay [2] and 107% in assay [3]. Moreover, the fluorescence slope is -0.309 (inactive) in assay [4] and 0.00542 (inactive) in assay [6]. Besides, the NADPH fluorescence slope in assay [5] is -5.2e-05 (inactive).
For the molecule `COc1ccc(CN(C(=O)c2ccccc2OC)C2CCS(=O)(=O)C2)cc1` (stereo not drawn), in assay [1], the cell count came to 452. The inhibition was 2.2% (inactive) in assay [1], 13.1% (inactive) in assay [3], 14.2% (inactive) in assay [7] and 23.7% (inactive) in assay [8]. In addition, the inhibition of aggregation in assay [2] is 23% (inactive). The nuclei count in assay [2] is 75%; in assay [3], 109%. The fluorescence slope was -0.58 (inactive) in assay [4] and 0.00303 (inactive) in assay [6]. In assay [5], the NADPH fluorescence slope is -7.5e-05 (inactive).
Regarding `Cc1nc2sc(C(c3cccc(F)c3)N3CCN(C(=O)c4ccco4)CC3)c(O)n2n1` (stereo not drawn), in assay [1], the cell count turned out to be 228. For the same molecule, the inhibition is -2.8% (inactive) in assay [1], -7% (inactive) in assay [3], -14.2% (inactive) in assay [7] and -22.6% (inactive) in assay [8]. In assay [2], the inhibition of aggregation is -3.1% (inactive). Also, the nuclei count in assay [2] was determined as 106%; in assay [3] it was 112%. Further, the values for the fluorescence slope in assay [4] and in assay [6] were -0.306 (inactive) and 0.00489 (inactive), respectively. Besides, the NADPH fluorescence slope in assay [5] was -1.4e-05 (inactive).
Consider `Cc1cnn(C(=S)NCc2ccco2)c1`, for which, in assay [1], the cell count was found to be 465. The inhibition in assay [1] was -13.6% (inactive); in assay [3], -15.2% (inactive); in assay [7] it was 6.4% (inactive); in assay [8] it was 1.55% (inactive). For the same molecule, the inhibition of aggregation in assay [2] is 17.2% (inactive). The nuclei count stood at 94.5% in assay [2] and 99.9% in assay [3]. The fluorescence slope in assay [4] is -0.49 (inactive); in assay [6] it was 0.0043 (inactive). Moreover, in assay [5], the NADPH fluorescence slope was -3.2e-05 (inactive).

The inhibition is the relative decrease from the control value, in per cent.
